# Test system: Fibroblast
# Test: Multiplex assay against human fibroblast
# Format: toxicity, cell-based
# Method in brief: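 Tubulin, mitochondrial-mass and membrane-permeability phenotypes are per cents of healthy-nucleus cells. Cells were gated by CellPathfinder machine learning into Hoechst high-intensity objects or normal cells, normal cells into healthy, pyknosed or fragmented nuclei, and pyknosed cells into mitotic or apoptotic. Before that, live cells stained at seeding with Hoechst33342, BioTracker Green Microtubule Cytoskeleton Dye, MitoTracker Red and Annexin V Alexa Fluor 680 were imaged on a CQ1 microscope at 37°C and 5% CO2 after compound addition.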
# [1] = 12 h, 1 µM, compound concentration 1 uM, replicate 1
# [2] = 12 h, 1 µM, compound concentration 1 uM, replicate 2
# [3] = 12 h, 10 µM, compound concentration 10 uM, replicate 1
# [4] = 12 h, 10 µM, compound concentration 10 uM, replicate 2
# [5] = 24 h, 1 µM, compound concentration 1 uM, replicate 1
# [6] = 24 h, 1 µM, compound concentration 1 uM, replicate 2
# [7] = 24 h, 10 µM, compound concentration 10 uM, replicate 1
# [8] = 24 h, 10 µM, compound concentration 10 uM, replicate 2
# [9] = 48 h, 1 µM, compound concentration 1 uM, replicate 1
# [10] = 48 h, 1 µM, compound concentration 1 uM, replicate 2
# [11] = 48 h, 10 µM, compound concentration 10 uM, replicate 1
# [12] = 48 h, 10 µM, compound concentration 10 uM, replicate 2
structure (smiles),measurement,setting,value
C[C@@H]1CC(=O)Nc2cccc(-c3ccc4c(c3)c(-c3cnn(C)c3)nn4C)c2N1,Population Apoptotic (%),[1],38%
same,Population Fragmented Nuclei (%),[1],20%
same,Population Healthy Nuclei (%),[1],63%
same,Population Hoechst High Intensity Objects (%),[1],1%
same,Population Membrane Permeable-Phenotype (%),[1],0%
same,Population Mitochondria Different-Phenotype (%),[1],4%
same,Population Mitotic Cells (%),[1],61%
same,Population Normal (%),[1],98%
same,Population Pyknosed Nuclei (%),[1],15%
same,Population Tubulin-Different-Phenotype (%),[1],31%
same,Total Cell Count,[1],115
same,Population Fragmented Nuclei (%),[2],26%
same,Population Healthy Nuclei (%),[2],47%
same,Population Hoechst High Intensity Objects (%),[2],5%
same,Population Membrane Permeable-Phenotype (%),[2],8%
same,Population Mitochondria Different-Phenotype (%),[2],12%
same,Population Normal (%),[2],94%
same,Population Pyknosed Nuclei (%),[2],26%
same,Population Tubulin-Different-Phenotype (%),[2],51%
same,Total Cell Count,[2],105
same,Population Apoptotic (%),[3],40%
same,Population Fragmented Nuclei (%),[3],17%
same,Population Healthy Nuclei (%),[3],65%
same,Population Hoechst High Intensity Objects (%),[3],5%
same,Population Membrane Permeable-Phenotype (%),[3],1%
same,Population Mitochondria Different-Phenotype (%),[3],19%
same,Population Mitotic Cells (%),[3],59%
same,Population Normal (%),[3],94%
same,Population Pyknosed Nuclei (%),[3],17%
same,Population Tubulin-Different-Phenotype (%),[3],63%
same,Total Cell Count,[3],161
same,Population Apoptotic (%),[4],30%
same,Population Fragmented Nuclei (%),[4],11%
same,Population Healthy Nuclei (%),[4],58%
same,Population Hoechst High Intensity Objects (%),[4],6%
same,Population Membrane Permeable-Phenotype (%),[4],7%
same,Population Mitochondria Different-Phenotype (%),[4],5%
same,Population Mitotic Cells (%),[4],69%
same,Population Normal (%),[4],93%
same,Population Pyknosed Nuclei (%),[4],30%
same,Population Tubulin-Different-Phenotype (%),[4],68%
same,Total Cell Count,[4],126
same,Population Apoptotic (%),[5],57%
same,Population Fragmented Nuclei (%),[5],16%
same,Population Healthy Nuclei (%),[5],67%
same,Population Hoechst High Intensity Objects (%),[5],2%
same,Population Membrane Permeable-Phenotype (%),[5],2%
same,Population Mitochondria Different-Phenotype (%),[5],5%
same,Population Mitotic Cells (%),[5],42%
same,Population Normal (%),[5],97%
same,Population Pyknosed Nuclei (%),[5],15%
same,Population Tubulin-Different-Phenotype (%),[5],33%
same,Total Cell Count,[5],122
same,Population Apoptotic (%),[6],35%
same,Population Fragmented Nuclei (%),[6],29%
same,Population Healthy Nuclei (%),[6],50%
same,Population Hoechst High Intensity Objects (%),[6],7%
same,Population Membrane Permeable-Phenotype (%),[6],11%
same,Population Mitochondria Different-Phenotype (%),[6],9%
same,Population Mitotic Cells (%),[6],65%
same,Population Normal (%),[6],92%
same,Population Pyknosed Nuclei (%),[6],19%
same,Population Tubulin-Different-Phenotype (%),[6],60%
same,Total Cell Count,[6],112
same,Population Apoptotic (%),[7],75%
same,Population Fragmented Nuclei (%),[7],19%
same,Population Healthy Nuclei (%),[7],69%
same,Population Hoechst High Intensity Objects (%),[7],10%
same,Population Membrane Permeable-Phenotype (%),[7],0%
same,Population Mitochondria Different-Phenotype (%),[7],15%
same,Population Mitotic Cells (%),[7],25%
same,Population Normal (%),[7],89%
same,Population Pyknosed Nuclei (%),[7],11%
same,Population Tubulin-Different-Phenotype (%),[7],66%
same,Total Cell Count,[7],158
same,Population Apoptotic (%),[8],42%
same,Population Fragmented Nuclei (%),[8],13%
same,Population Healthy Nuclei (%),[8],57%
same,Population Hoechst High Intensity Objects (%),[8],5%
same,Population Membrane Permeable-Phenotype (%),[8],1%
same,Population Mitochondria Different-Phenotype (%),[8],4%
same,Population Mitotic Cells (%),[8],57%
same,Population Normal (%),[8],94%
same,Population Pyknosed Nuclei (%),[8],29%
same,Population Tubulin-Different-Phenotype (%),[8],76%
same,Total Cell Count,[8],119
same,Population Apoptotic (%),[9],50%
same,Population Fragmented Nuclei (%),[9],25%
same,Population Healthy Nuclei (%),[9],60%
same,Population Hoechst High Intensity Objects (%),[9],5%
same,Population Membrane Permeable-Phenotype (%),[9],1%
same,Population Mitochondria Different-Phenotype (%),[9],6%
same,Population Mitotic Cells (%),[9],50%
same,Population Normal (%),[9],94%
same,Population Pyknosed Nuclei (%),[9],14%
same,Population Tubulin-Different-Phenotype (%),[9],21%
same,Total Cell Count,[9],114
same,Population Apoptotic (%),[10],30%
same,Population Fragmented Nuclei (%),[10],36%
same,Population Healthy Nuclei (%),[10],50%
same,Population Hoechst High Intensity Objects (%),[10],2%
same,Population Membrane Permeable-Phenotype (%),[10],12%
same,Population Mitochondria Different-Phenotype (%),[10],8%
same,Population Mitotic Cells (%),[10],69%
same,Population Normal (%),[10],97%
same,Population Pyknosed Nuclei (%),[10],13%
same,Population Tubulin-Different-Phenotype (%),[10],60%
same,Total Cell Count,[10],102
same,Population Apoptotic (%),[11],92%
same,Population Fragmented Nuclei (%),[11],17%
same,Population Healthy Nuclei (%),[11],73%
same,Population Hoechst High Intensity Objects (%),[11],3%
same,Population Membrane Permeable-Phenotype (%),[11],0%
same,Population Mitochondria Different-Phenotype (%),[11],19%
same,Population Mitotic Cells (%),[11],7%
same,Population Normal (%),[11],96%
same,Population Pyknosed Nuclei (%),[11],8%
same,Population Tubulin-Different-Phenotype (%),[11],68%
same,Total Cell Count,[11],162
same,Population Apoptotic (%),[12],60%
same,Population Healthy Nuclei (%),[12],62%
same,Population Hoechst High Intensity Objects (%),[12],4%
same,Population Membrane Permeable-Phenotype (%),[12],6%
same,Population Mitochondria Different-Phenotype (%),[12],2%
same,Population Mitotic Cells (%),[12],39%
same,Population Normal (%),[12],95%
same,Population Pyknosed Nuclei (%),[12],19%
same,Population Tubulin-Different-Phenotype (%),[12],69%
same,Total Cell Count,[12],122

# Source: ChEMBL document CHEMBL5058577, “EUbOPEN Chemogenomics Library 2 (Multiplex)” (2022)
